Assay results from ChEMBL document CHEMBL4312018, “Novel benzimidazole phosphonates as potential inhibitors of protein prenylation” (Bioorg Med Chem Lett, 2019).
Activity calls are given as the source filed them.

Experiments:
[1] = biological target: T1, Farnesyl pyrophosphate synthase (Homo sapiens) (UniProt P14324); assay: Inhibition of FDPS in human RPMI8226 cells assessed as unmodified Rap1a level at =< 1 mM after 48 hrs by immunoblot analysis; format: cell-based
T1 sequence (whole entry): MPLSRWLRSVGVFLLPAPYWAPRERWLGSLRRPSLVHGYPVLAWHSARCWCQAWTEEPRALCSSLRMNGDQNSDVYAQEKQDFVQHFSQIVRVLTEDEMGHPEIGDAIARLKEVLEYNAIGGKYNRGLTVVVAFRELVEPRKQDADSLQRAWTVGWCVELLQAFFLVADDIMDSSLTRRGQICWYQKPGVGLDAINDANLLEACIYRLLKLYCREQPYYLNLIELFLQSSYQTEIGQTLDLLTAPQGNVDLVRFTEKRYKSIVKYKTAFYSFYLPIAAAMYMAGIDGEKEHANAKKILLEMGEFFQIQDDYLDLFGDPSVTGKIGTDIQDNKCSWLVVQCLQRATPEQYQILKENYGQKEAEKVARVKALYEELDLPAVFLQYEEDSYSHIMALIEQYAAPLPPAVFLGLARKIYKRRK
Method in brief: (§1)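 RPMI-8226 cells were exposed for 48 h. The lowest effective concentration counts only when two read-outs agree. Unmodified Rap1a must be visible on immunoblot of whole-cell lysate, using an antibody that detects only unmodified protein.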

[2] = biological target: T2, Farnesyl pyrophosphate synthase (Homo sapiens, UniProt P14324); assay: Inhibition of FDPS (unknown origin) using [14C] IPP and GPP as substrate preincubated for 10 mins followed by substrate addition and measured after 30 min by liquid scintillation counting method
T2 sequence (P14324 whole entry): T1 sequence (whole entry)

[3] = biological target: T3, Geranylgeranyl pyrophosphate synthase (Homo sapiens, UniProt O95749); assay: Inhibition of GGDPS (unknown origin) using [14C] IPP and FPP as substrate preincubated for 10 mins followed by substrate addition and measured after 30 min by liquid scintillation counting method
T3 sequence (O95749 whole entry): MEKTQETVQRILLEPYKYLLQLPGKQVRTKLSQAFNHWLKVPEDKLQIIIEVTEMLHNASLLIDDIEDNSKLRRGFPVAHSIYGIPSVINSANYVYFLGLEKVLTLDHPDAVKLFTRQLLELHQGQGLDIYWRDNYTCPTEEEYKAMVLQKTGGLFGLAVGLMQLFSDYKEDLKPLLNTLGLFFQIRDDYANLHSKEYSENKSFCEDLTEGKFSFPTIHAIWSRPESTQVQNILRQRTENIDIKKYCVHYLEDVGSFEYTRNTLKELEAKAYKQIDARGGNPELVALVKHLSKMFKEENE

[4] = biological target: T4, Geranylgeranyl transferase type-2 (Homo sapiens) (UniProt P53611+Q92696); assay: Inhibition of GGtase-2 in human RPMI8226 cells assessed as increase in intracellular lambda chain at =< 1 mM level after 48 hrs by ELISA; format: cell-based
Method in brief: (§2)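 RPMI-8226 cells were incubated 48 h with the compound or medium alone. Intracellular lambda light chain was quantified by ELISA and expressed as percent of untreated control (mean ± SD, n=3). Significance versus control was judged by t-test, p<0.05.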

[5] = biological target: T5, Geranylgeranyl transferase type-2 (Rattus norvegicus, UniProt Q08602+Q08603); assay: Inhibition of recombinant rat RabGGTase expressed in Escherichia coli using Rab7 as substrate and [3H]geranylgeranyl pyrophosphate after 20 mins by liquid scintillation analysis
T5 sequence (Q08603 whole entry): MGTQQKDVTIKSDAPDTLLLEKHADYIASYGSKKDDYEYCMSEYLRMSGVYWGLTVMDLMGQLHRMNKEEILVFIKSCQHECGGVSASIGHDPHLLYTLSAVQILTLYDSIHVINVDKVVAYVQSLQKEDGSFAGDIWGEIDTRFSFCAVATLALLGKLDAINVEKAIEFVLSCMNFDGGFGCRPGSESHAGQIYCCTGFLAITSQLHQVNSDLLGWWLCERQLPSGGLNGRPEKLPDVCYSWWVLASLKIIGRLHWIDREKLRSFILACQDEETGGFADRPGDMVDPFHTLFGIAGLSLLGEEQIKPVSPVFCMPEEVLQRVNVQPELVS
T5 sequence (Q08602 whole entry): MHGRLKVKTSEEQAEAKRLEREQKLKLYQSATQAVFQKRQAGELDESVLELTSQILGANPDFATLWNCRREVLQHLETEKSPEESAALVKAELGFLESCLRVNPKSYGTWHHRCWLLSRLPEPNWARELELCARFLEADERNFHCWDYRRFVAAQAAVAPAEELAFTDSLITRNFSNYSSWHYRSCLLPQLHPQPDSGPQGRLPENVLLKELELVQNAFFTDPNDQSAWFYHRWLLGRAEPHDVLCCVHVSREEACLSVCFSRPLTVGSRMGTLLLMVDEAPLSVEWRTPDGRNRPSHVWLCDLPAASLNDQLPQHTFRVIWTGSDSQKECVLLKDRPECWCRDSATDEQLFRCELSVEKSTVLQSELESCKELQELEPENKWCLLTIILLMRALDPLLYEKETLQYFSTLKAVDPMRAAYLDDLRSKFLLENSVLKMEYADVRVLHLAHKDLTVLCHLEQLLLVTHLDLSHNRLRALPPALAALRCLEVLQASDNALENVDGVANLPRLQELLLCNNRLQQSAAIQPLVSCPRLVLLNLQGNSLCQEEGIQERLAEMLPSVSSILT

[6] = biological target: geranylgeranyltransferase type-I (Rattus norvegicus, UniProt P53610+Q04631); assay: Inhibition of recombinant rat GGtase-1 expressed in Escherichia coli using dansyl-GCVLL as substrate after 1.5 hrs by spectrofluorimetric analysis
[7] = biological target: Protein farnesyltransferase (Rattus norvegicus, UniProt Q02293+Q04631); assay: Inhibition of recombinant rat FTase expressed in Escherichia coli using dansyl-GCVLS as substrate after 1.5 hrs by spectrofluorimetric analysis
[8] = biological target: T4, Geranylgeranyl transferase type-2 (Homo sapiens); assay: Inhibition of GGtase-2 in human RPMI8226 cells assessed as decrease in Rab6 level at =< 1 mM after 48 hrs by immunoblot analysis relative to control; format: cell-based
Method in brief: (§3)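 After 48 h treatment, RPMI-8226 cells were extracted with Triton X-114 to give a detergent (membrane) fraction, which was immunoblotted for Rab6. Rab6 band density was normalized to calnexin and expressed relative to untreated cells. Blots are representative of three independent studies.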

[9] = biological target: Protein farnesyltransferase (Homo sapiens) (UniProt P49354+P49356); assay: Inhibition of FTase in human RPMI8226 cells assessed as disruption of H-ras farnesylation after 48 hrs by immunoblot analysis; format: cell-based
[10] = biological target: Geranylgeranyl transferase type I (Homo sapiens) (UniProt P49354+P53609); assay: Inhibition of GGtase-1 in human RPMI8226 cells assessed as disruption of Rap1a geranylgeranylation after 48 hrs immunoblot analysis; format: cell-based
[11] = biological target: T1, Farnesyl pyrophosphate synthase (Homo sapiens); assay: Inhibition of FDPS in human RPMI8226 cells assessed as increase in intracellular lambda chain level at =< 1mM after 48 hrs by ELISA; format: cell-based
Method in brief: (§4)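 RPMI-8226 cells were exposed for 48 h, and intracellular lambda light chain was measured by ELISA as percent of untreated control. The lowest effective concentration also requires unmodified Rap1a to be visible on whole-cell-lysate immunoblot with an unmodified-specific antibody. The ELISA rise must be statistically significant.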

[12] = biological target: T4, Geranylgeranyl transferase type-2 (Homo sapiens); assay: Inhibition of GGtase-2 in human cells assessed as decrease in Rab6 level at =< 5 mM after 48 hrs by immunoblot analysis relative to control; format: cell-based; method in brief: as §3
[13] = biological target: T1, Farnesyl pyrophosphate synthase (Homo sapiens); assay: Inhibition of FDPS in human RPMI8226 cells assessed as unmodified Rap1a level at =< 5 mM after 48 hrs by immunoblot analysis; format: cell-based; method in brief: as §1
[14] = biological target: T1, Farnesyl pyrophosphate synthase (Homo sapiens); assay: Inhibition of FDPS in human RPMI8226 cells assessed as increase in intracellular lambda chain level at =< 5 mM after 48 hrs by ELISA; format: cell-based; method in brief: as §4
[15] = biological target: T4, Geranylgeranyl transferase type-2 (Homo sapiens); assay: Inhibition of GGtase-2 in human cells assessed as increase in intracellular lambda chain at =< 5 mM level after 48 hrs by ELISA; format: cell-based; method in brief: as §2
[16] = biological target: T4, Geranylgeranyl transferase type-2 (Homo sapiens); assay: Inhibition of GGtase-2 in human cells assessed as minimum effective dose required for increase in intracellular lambda chain level after 48 hrs by ELISA; format: cell-based
Method in brief: (§5)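 The lowest effective concentration in RPMI-8226 cells after 48 h requires both criteria below: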

[17] = biological target: T1, Farnesyl pyrophosphate synthase (Homo sapiens)
[18] = biological target: T1, Farnesyl pyrophosphate synthase (Homo sapiens); remark: listed apart in the source
[19] = biological target: T4, Geranylgeranyl transferase type-2 (Homo sapiens); assay: Inhibition of GGtase-2 in human cells assessed as minimum effective dose causing => 20% decrease in Rab6 level after 48 hrs by immunoblot analysis; format: cell-based; method in brief: as §5

Compound | inhibition [1] | IC50 [2] [µM] | IC50 [3] [µM] | inhibition [4] | IC50 [5] [µM] | IC50 [6] [µM] | IC50 [7] [µM] | inhibition [8] | inhibition [9] | inhibition [10] | inhibition [11] | inhibition [12] | inhibition [13] | inhibition [14] | inhibition [15] | LED [16] [mM] | LED [17] [mM] | LED [18] [mM] | LED [19] [mM]
CC(Cn1cnc2ccccc21)(P(=O)(O)O)P(=O)(O)O | inactive | 1 | > 100 | inactive | > 1000 | > 1000 | > 1000 | inactive | inactive | inactive | inactive |  |  |  |  |  |  |  | 
O=C(O)C(Cn1cnc2cc(F)c(F)cc21)P(=O)(O)O (stereo not drawn) |  | > 100 | > 100 |  | > 1000 | 145 | 450 |  |  |  |  | inactive | inactive | inactive | inactive |  |  |  | 
Cc1cc2ncn(CC(C(=O)O)P(=O)(O)O)c2cc1C (stereo not drawn) |  | > 100 | > 100 |  | > 1000 | > 1000 | > 1000 |  |  |  |  | inactive | inactive | inactive | inactive |  |  |  | 
CC(Cn1cnc2ccccc21)(C(=O)O)P(=O)(O)O (stereo not drawn) |  | > 100 | > 100 |  | 810 | > 1000 | > 1000 |  |  |  |  |  |  |  |  | 5 | 5 | 5 | 5
